UBC9 SUMO inh – inhibitors of human SUMOylation (UBC9); P63279; HTRF SUMOylation assay, SAE1/SAE2 + UBC9, in vitro; inhibition, % at 35 µM; 290,000 tested, 0.36% active; AID 2006; in the data active means inhibition above about 50%, passing the limit was not always enough
GSTO1 counter – counter-screen for RBBP9 inhibitors: inhibitors of human GSTO1; P78417; recombinant GSTO1, activity-based probe fluorescence polarization; inhibition, % at 5.96 µM; 300,000 tested, 1.1% active; AID 1974;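 active means inhibition above the campaign mean inhibition plus 3 SD, cut at about 35% in these data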
Apaf-1 inh – human Apaf-1 inhibition; 330,000 tested, 0.71% active; inhibition, % at 20 µM; O14727; AID 489030; reconstituted apoptosome caspase-3 activity, DEVD-Rh110 fluorescence; active means inhibition of at least 40% at 20 µM
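Material: reconstituted apoptosome with Apaf-1, cytochrome c, caspase-9, procaspase-3, dATP; medium: pH 7.5 Hepes buffer with CHAPS, BSA, DTT; also added: cytochrome c and DEVD-Rh110 substrate; timing: 30 min plus 50 min, RT; signal: Rh110 fluorescence intensity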
Redox H2O2 prof – compounds producing H2O2 with reducing agent – biochemical, NIH compound library profiling, artefact control for MLSCN library redox annotation, primary screen | 200,000 tested, 0.03% active | activation, % at 10 µM | DTT-dependent redox cycling H2O2, phenol red/HRP absorbance; 100% = 100 µM peroxide control, 0% = buffer;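 active means activation of at least 50% relative to the plate's high and low controls in the primary single-dose screen; inactive means activation below 50%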;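 further: compound incubated with DTT at 0.8 mM final as the reducing agent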
HKDC1 inh – inhibitors of human hexokinase HKDC1; AID 493160; inhibition, % at 20 µM; recombinant HKDC1, G6PDH/diaphorase resazurin coupled fluorescence; 340,000 tested, 0.16% active;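 active means inhibition above about 35% when tested at 20 µM, limit read from the data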
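Test system: recombinant HKDC1 (HK5) hexokinase enzyme, produced in-house; Amount: enzyme 5 µg/mL final; Buffer or medium: Tris pH 8.0 buffer with MgCl2, Tween-20, BSA, BME; Reagent: glucose and ATP substrates; Doses: 20 µM test compound, 1% DMSO; Incubation: 90 min reaction incubation at room temperature, dark; Detection: resorufin fluorescence at 613 nm.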
GSTO1 inh conf – confirmation of human GSTO1 inhibitors; 2,400 tested, 54% active; inhibition, % at 5.96 µM; shares compounds with GSTO1 counter; recombinant GSTO1, probe fluorescence polarization;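 active means inhibition above the primary screen's cutoff, its mean inhibition plus 3 SD, cut at about 35% in these data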;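 further: loss of polarization as inhibitors block binding of rhodamine sulfonate ester activity probe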
A number is an active result; n = inactive; x = no result shown. An excerpt weighted towards active compounds, which were near 1.4% of everything screened.

SMILES | UBC9 SUMO inh | GSTO1 counter | Apaf-1 inh | Redox H2O2 prof | HKDC1 inh | GSTO1 inh conf
CCCc1ccc(C(=O)N2CCN(c3ccccc3OCC)CC2)cc1 | n | 46 | n | n | n | n
CC1=C(C)/C(=N/OC(=O)c2cccc([N+](=O)[O-])c2)C=CC1=O | n | 47 | n | n | n | n
O=c1[nH]c(Nc2ccc3c(c2)OCCO3)nnc1Cc1ccccc1 | n | n | n | n | n | x
Cc1ccc2c(c1)C(=O)C(=O)N2Cc1ccc(F)cc1 | x | x | n | x | n | x
COc1ccc2c([N+](=O)[O-])c(Cl)[nH]c2c1 | n | n | n | n | n | x
COc1cc(OC)c(OC)cc1CNC(=O)c1ccc(S(=O)(=O)N2CCCCC2)cc1 | x | x | n | x | n | x
CC1(C)OC1COc1c2ccoc2cc2oc(=O)ccc12 (configuration not stated) | n | n | n | n | n | x
COc1ccc(OCc2nc3ccccc3[nH]2)cc1 | n | n | n | n | n | x
O=C1C(Cl)=C(Nc2ccc3cn[nH]c3c2)C(=O)c2ccccc21 | n | 83 | x | x | n | 90
Nc1nnc(-c2ccco2)s1 | n | n | n | n | n | x
CCOC(=O)Cc1csc(NC(=O)NC2(C(F)(F)F)Oc3cc(Cl)c(Cl)cc3O2)n1 | n | 44 | n | n | n | n
O=c1oc2cc(O)ccc2c2oc3cc(O)ccc3c12 | n | 39 | n | n | n | 49
C#CC(=O)N(c1ccc(OC)c(OC)c1)C(C(=O)NC1CCCC1)c1cccs1 (configuration not stated) | n | 48 | n | n | n | 52
Cc1ccc(-c2nc(N3CCN(C)CC3)c3ccccc3n2)cc1 | n | n | n | x | n | x
C=C1c2cccc(O)c2C(O)=C2C(=O)[C@]3(O)C(O)=C(C(N)=O)C(=O)[C@@H](N(C)C)[C@@H]3[C@@H](O)[C@H]12 | 93 | 63 | n | n | n | 70
CCN1CCc2c(sc(N)c2C#N)C1 | n | n | n | n | n | x
Cc1cc2ccccc2c(=O)[nH]1 | n | n | n | n | n | x
CCN(CC)C(=O)c1ccc(N)cc1 | n | 43 | n | n | n | n
Cn1ccc(C(=O)Nc2cccnc2Cl)n1 | n | x | n | x | n | x
CC(=O)Nc1ccc(NC(=O)CNC(=O)c2cccc(C)c2)cc1 | n | n | n | x | n | x
CC1(S(=O)(=O)O)CC(=O)c2ccccc2C1=O (configuration not stated) | n | 74 | n | x | n | 74
COc1cc(-c2nnc(SCc3cc(=O)oc4cc(O)c(O)cc34)o2)cc(OC)c1OC | n | 59 | n | n | n | 39
O=c1c2ccccc2nc(COc2ccccc2)n1/N=C/c1ccc(O)c(O)c1 | n | 53 | n | x | n | n
Cc1nn(Cc2ccc(Cl)cc2Cl)c(C)c1NC(=O)CCl | n | 97 | n | n | n | 97
C=CCn1c(NC(=O)c2ccc(Br)o2)c(S(=O)(=O)c2ccccc2)c2nc3ccccc3nc21 | n | 65 | 63 | n | n | n
SMILES | UBC9 SUMO inh | GSTO1 counter | Apaf-1 inh | Redox H2O2 prof | HKDC1 inh | GSTO1 inh conf
O=C(N/N=C/c1ccc(O)c(O)c1)c1cccc(S(=O)(=O)N2CCCC2)c1 | x | 67 | n | x | n | n
CCc1ccc[n+](-c2nc3ccccc3nc2C(=C=[N-])C#N)c1 | n | 53 | n | x | n | 42
Nc1ncnc2oc(-c3ccco3)c(-c3ccco3)c12 | 78 | 56 | n | n | n | n
CCN(CC)S(=O)(=O)c1cccc(C(=O)N/N=C/c2ccc(O)c(O)c2O)c1 | 50 | 63 | x | n | n | n
Cc1ccc(CNS(=O)(=O)c2ccc(C)s2)cc1 | x | n | n | x | n | x
Cc1ccc(C)c(N2CCN(C(=O)c3ccc(Cn4c(=O)[nH]c5ccccc5c4=O)cc3)CC2)c1 | n | n | n | n | n | x
NNC(=O)c1cc2ccccc2cc1NS(=O)(=O)c1ccccc1 | n | n | n | x | n | x
Cc1ccccc1NC(=O)c1ccccc1N(C)S(=O)(=O)c1ccccc1 | x | n | n | x | n | x
CC(C)c1ccc(C2/C(=C(\O)c3ccc4c(c3)OCCO4)C(=O)C(=O)N2CCN2CCOCC2)cc1 (configuration not stated) | n | n | n | x | n | x

High-throughput results deposited in PubChem BioAssay by several laboratories.
